Results of several laboratories.
Each line is one published result; the experiments were not run side by side.
Target: Maternal embryonic leucine zipper kinase (MELK, Homo sapiens, UniProt Q14680)

Compound	assay	setting	remaining binding
O=C(Nc1c[nH]nc1C(=O)NC1CCNCC1)c1cc(F)cc(F)c1	binding, competition with immobilised ligand	1 µM	82%
C=CC(=O)N1CCC(C(=O)NCC(=O)N2CCN(c3nc(-c4cnc(N)nc4C(F)F)nc(N4CCOCC4)n3)CC2)CC1	binding, competition with immobilised ligand	1 µM	100%
CN(c1nccc(-c2cnn3ncccc23)n1)C1CC1	binding	1 µM	73%
O=C(c1ccc(Nc2nccc(-c3cc4ccccc4s3)n2)cc1)N1CCC(N2CCCC2)CC1	binding, competition with immobilised ligand	1 µM	100%
F[C@@H]1CCN(c2nccc(-c3cnn4ncccc34)n2)C1	binding	1 µM	100%
COc1ncc2cc3ccccc3nc2c1C#N	cell-free assay, competition with immobilised ligand	5 µM	83%
CCN1CCN(Cc2ccc(C(=O)Nc3ccc(C)c(Oc4ccc5c(c4)CC(=O)N5)c3)cc2C(F)(F)F)CC1	binding, competition with immobilised ligand	1 µM	100%
CN(C)c1ncc(F)c(-c2cnn3ncccc23)n1	binding	1 µM	79%
COc1ccc2c(c1)O[C@@H](c1ccc(OC)c(OC)c1)C[C@H]2NC(=O)C1(c2ccc3c(c2)OC(F)(F)O3)CC1	cell-free assay, competition with immobilised ligand	1 µM	65%
C[C@@H](c1ccc(-n2cnc3c(N)ncnc32)cc1)N1CCc2nn(C)c(Cc3ccccc3)c2C1=O	binding, competition with immobilised ligand	0.1 µM	93%
CCC(=O)N[C@@H]1CC[C@H](C(=O)N(C)c2ccc(-c3nc4ccccc4o3)cc2)C1	cell-free assay, competition with immobilised ligand	1 µM	100%
CN(C)c1nccc(-c2cnc3ncccn23)n1	binding	1 µM	100%
CN([C@@H]1CCc2c(CC(=O)O)c3cc(S(C)(=O)=O)ccc3n2C1)S(=O)(=O)c1ccc(F)cc1	cell-free assay, competition with immobilised ligand	1 µM	84%
FC(F)(F)Oc1cccc(-c2cnc3ccc(-c4ccncc4)nn23)c1	cell-free assay, competition with immobilised ligand	5 µM	56%
CC(=O)N1CCC(c2ccc(C(=O)NC3=NCCN3)cc2C(F)(F)F)CC1	cell-free assay, competition with immobilised ligand	1 µM	100%
O=C(NCCCN1CCOCC1)c1ccc(Nc2ncc(Cl)c(-c3ccc(Cl)s3)n2)cc1	binding, competition with immobilised ligand	1 µM	69%
CNC(=O)[C@@H]1CC[C@@H](n2c(-c3ccc4cnccc4c3)nc3ccc(C(=O)NCc4cccc(C(N)=O)c4)cc32)C1	binding, competition with immobilised ligand	1 µM	78%
N[C@H]1CCN(c2nccc(-c3cnn4ncccc34)n2)C1	binding	1 µM	69%
O=S(=O)(NC1CCC(c2cc(F)ccc2F)(S(=O)(=O)c2ccc(Cl)cc2)CC1)C(F)(F)F (stereo not shown)	cell-free assay, competition with immobilised ligand	1 µM	69%
O=C(NCCCN1CCOCC1)c1ccc(Nc2nccc(-c3cc4ccccc4s3)n2)cc1	binding, competition with immobilised ligand	1 µM	100%
C[C@H]1CCN(c2nccc(-c3cnn4ncccc34)n2)C1	binding	1 µM	33%
CC1=C(C#N)[C@@H](c2ccc3[nH]nc(C)c3c2)C(C#N)=C(c2ccc(Cl)cc2)N1	cell-free assay, competition with immobilised ligand	1 µM	100%
